The results in this text go back to ChEMBL document CHEMBL1156252, “Sigma-1 ligands: Tic-hydantoin as a key pharmacophore” (Eur J Med Chem, 2010).

Molecular target in the first test: not listed separately
Briefly: Displacement of [3H]DTG […] from sigma 2 receptor in rat cerebral cortex after 120 mins. It is filed as tissue-based. The essentials: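 Rat cerebral cortex membranes incubated with […] (5 nM) plus (+)-pentazocine (300 nM) to mask σ1 sites, with a concentration range of test compound, 2 h at 22 °C in 5 mM Tris/HCl pH 7.4. […] Bound ligand was collected by GF/B filtration, washed with ice-cold saline and counted by liquid scintillation.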
(In general: In a radioligand displacement assay an active substance lowers the binding of a labelled ligand.)
In the case of `CN(CCCN1C(=O)[C@@H]2Cc3ccccc3CN2C1=O)Cc1ccccc1`, the IC50 (in general, the concentration that gives 50% inhibition) was over 0.5 µM.

Another test concerns the target Sigma-1 receptor (Homo sapiens, Jurkat). Nature of the test: Displacement of [3H](+)-pentazocine from sigma 1 receptor in human Jurkat cells by scintillation counting.
Take `CN(CCCN1C(=O)C2Cc3ccccc3CN2C1=S)Cc1ccccc1` (centres undefined): the IC50 was found to be 0.0045 µM.

In turn, `CN(CCCN1C(=O)[C@H](Cc2ccccc2)N(C)C1=O)Cc1ccccc1` had an IC50 of over 0.2 µM.

As for `CN(CCCN1C(=O)[C@H]2Cc3ccccc3C[C@H]2C1=O)Cc1ccccc1`, the IC50 came to 0.057 µM. In other words, the double-digit nanomolar range. Regarding `CN(CCCN1C(=O)c2ccncc2C1=O)Cc1ccccc1`, the IC50 was over 0.2 µM. For `CN(CCCn1c(=O)[nH]c2ccccc2c1=O)Cc1ccccc1`, the IC50 amounted to 0.116 µM. This counts as sub-micromolar. On the same count and under the same terms, the figure for `CN(CCCN1C(=O)c2cccnc2C1=O)Cc1ccccc1` is over 0.2 µM. In turn, `CN(CCCn1c(=O)[nH]c2ccc(Cl)cc2c1=O)Cc1ccccc1` showed an IC50 of over 0.2 µM. As for `CN(CCCn1c(=O)[nH]c2ccc(I)cc2c1=O)Cc1ccccc1`, the IC50 was found to be 0.103 µM.
